According to PMC3748600 (Chembiochem : a European journal of chemical biology, 2012):
pIC50, pKi: −log10 of the molar value.

What was measured:
[1] = test system: human cannabinoid receptor CB1; conditions: cited from earlier work
[2] = test system: a different cell line; conditions: cited from earlier work
[3] = target: T1, CB1 receptor (Homo sapiens, UniProt P21554); assay: Cannabinoid CB1 receptor binding assay; conditions: read-out: CB1 Ki; human recombinant CB1 in HEK-293 cells, [3H]CP-55940 0.5 nM
T1 sequence (P21554 whole entry): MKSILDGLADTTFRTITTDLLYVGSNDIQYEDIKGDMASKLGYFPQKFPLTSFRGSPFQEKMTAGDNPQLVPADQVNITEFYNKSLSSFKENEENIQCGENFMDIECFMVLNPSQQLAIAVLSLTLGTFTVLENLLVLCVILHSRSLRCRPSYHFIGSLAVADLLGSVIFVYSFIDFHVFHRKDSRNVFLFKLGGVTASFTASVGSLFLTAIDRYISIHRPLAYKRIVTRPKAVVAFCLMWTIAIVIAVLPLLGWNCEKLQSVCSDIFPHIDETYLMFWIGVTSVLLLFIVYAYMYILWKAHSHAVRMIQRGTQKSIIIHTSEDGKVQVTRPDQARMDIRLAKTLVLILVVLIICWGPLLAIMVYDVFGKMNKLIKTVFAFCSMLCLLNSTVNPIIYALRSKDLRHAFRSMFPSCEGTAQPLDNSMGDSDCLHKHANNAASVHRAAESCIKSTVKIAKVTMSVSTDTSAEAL

[4] = target: T2, CB2 receptor (Homo sapiens, UniProt P34972); assay: Cannabinoid CB2 receptor binding assay; conditions: read-out: CB2 Ki; human recombinant CB2 in HEK-293 cells, [3H]CP-55940 0.5 nM
T2 sequence (P34972 whole entry): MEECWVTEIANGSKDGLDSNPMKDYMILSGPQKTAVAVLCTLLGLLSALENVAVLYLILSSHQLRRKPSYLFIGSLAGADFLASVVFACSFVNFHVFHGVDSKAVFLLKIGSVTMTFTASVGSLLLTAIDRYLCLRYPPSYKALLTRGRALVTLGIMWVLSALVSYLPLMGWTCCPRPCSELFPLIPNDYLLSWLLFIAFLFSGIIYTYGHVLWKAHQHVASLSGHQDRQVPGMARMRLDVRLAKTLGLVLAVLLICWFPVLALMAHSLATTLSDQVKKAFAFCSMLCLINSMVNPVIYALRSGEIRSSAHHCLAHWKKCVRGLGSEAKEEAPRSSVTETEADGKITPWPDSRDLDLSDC

[5] = target: T1, CB1 receptor; assay: cAMP functional assay, forskolin-stimulated, CHO-K1 cells expressing CB1; assay type: cell-based; conditions: through CB1 receptor
[6] = target: T2, CB2 receptor; assay: cAMP functional assay, forskolin-stimulated, CHO-K1 cells expressing CB2; assay type: cell-based; conditions: through CB2 receptor
[7] = target: T3, fatty acid amide hydrolase (FAAH) (Homo sapiens, UniProt O00519); assay: FAAH inhibitor enzyme assay; assay type: biochemical; conditions: tested at 10 and 100 μM
T3 sequence (O00519 1-579): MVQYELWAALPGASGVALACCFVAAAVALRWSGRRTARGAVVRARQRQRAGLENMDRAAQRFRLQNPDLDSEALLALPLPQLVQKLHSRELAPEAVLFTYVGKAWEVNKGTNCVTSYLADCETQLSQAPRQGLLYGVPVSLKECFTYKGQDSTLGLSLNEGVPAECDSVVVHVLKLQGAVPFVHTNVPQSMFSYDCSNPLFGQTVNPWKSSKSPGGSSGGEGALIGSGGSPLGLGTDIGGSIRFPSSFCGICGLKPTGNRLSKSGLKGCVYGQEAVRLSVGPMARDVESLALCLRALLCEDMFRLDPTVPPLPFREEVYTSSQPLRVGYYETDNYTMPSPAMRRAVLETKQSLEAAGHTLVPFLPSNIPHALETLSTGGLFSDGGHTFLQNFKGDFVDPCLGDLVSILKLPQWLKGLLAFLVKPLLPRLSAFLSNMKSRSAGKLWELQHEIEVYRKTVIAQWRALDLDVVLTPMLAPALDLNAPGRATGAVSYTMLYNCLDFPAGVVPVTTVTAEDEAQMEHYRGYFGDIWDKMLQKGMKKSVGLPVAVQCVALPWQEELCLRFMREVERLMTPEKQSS
Outline: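 Kit FAAH enzyme was preincubated in assay buffer with the test compound (10 and 100 μM) or solvent control. The reaction was started with AMC arachidonoyl amide substrate (20 μM final) and run for 30 min at 37 °C. Fluorescence was read at ex 350 nm / em 455 nm.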

[8] = test system: NO production in RAW 264.7 mouse macrophage cells; assay: NO assay in LPS-induced RAW 264.7 macrophages; assay type: cell-based; conditions: read-out: IC50, inhibition of NO production; LPS-induced RAW 264.7, 24 h
Outline: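 Mouse RAW 264.7 cells in DMEM with 10% FBS, 5% CO2, seeded at 2 × 10^4 cells/well. After 24 h, test compound or solvent control (1% EtOH) was added, then LPS (0.5 μg/mL). Medium nitrite was measured after 24 h by Griess reagent: sulfanilamide, then naphthylethylenediamine-HCl, 5 min each at RT in the dark, A540. Quantified against a 0–100 μM nitrite standard curve; duplicates.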

[9] = test system: HT-29 colon adenocarcinoma cells; assay: Cell viability assay; assay type: cell-based; conditions: 48 h, MTT
Outline: (§1)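 Cells grown in DMEM with 10% FBS at 37 °C, 5% CO2. Seeded at 10,500 cells/well (MCF7) or 11,000 cells/well (HT-29). After 24 h, treated with various concentrations of the test compound or solvent control (1% EtOH). Viability was read by MTT after 48 h.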

[10] = test system: MCF7 breast cancer cells; assay: Cell viability assay; assay type: cell-based; conditions: up to 100 μM, 48 h, MTT
Outline: as §1

[11] = test system: RAW 264.7 cells; assay: Cellular viability of RAW 264.7 macrophages; assay type: cell-based, mouse; conditions: RAW 264.7, up to 25 μM

SMILES | Selectivity for the CB1 receptor over CB2 ([1]; human CB1 vs CB2 binding) | pKi ([1]; read-out: CB1 Ki, human CB1) | Cytotoxic properties [2] | pKi [3] | pKi [4] | Functional mode at CB1 (inhibition of forskolin-stimulated cAMP accumulation) [5] | Functional mode at CB2 (inhibition of forskolin-stimulated cAMP accumulation) [6] | FAAH inhibition [7] | pIC50 [8] | Cytotoxicity against HT-29 ([9]; up to 100 μM) | Cytotoxicity against MCF7 [10] | Effect on cellular viability [11] | pIC50 ([9]; read-out: IC50, cytotoxicity to HT-29 cells)
CCCCCCCCCCCCC/C=C/CCC(=O)N(C)[C@H](CO)COC [Compound 4, serinolamide A] | more than 5 fold | 5.89 | showed some cytotoxic properties | – | – | – | – | – | – | – | – | – | –
CCCCCCCCCCCCC/C=C/CCC(=O)N[C@H](CO)COC [Compound 5, Serinolamide B] | – | – | – | 4.79 | 5.28 | cannabinoid receptor agonists | cannabinoid receptor agonists | no considerable inhibitory effects | < 4.60 | failed to show significant cytotoxicity | failed to show significant cytotoxicity | – | –
CCCCCCC[C@@H](C/C=C/CCC(=O)N(C)C/C(=C/Cl)C/C(=C\C(=O)N1CC(O)CC1=O)OC)OC (stereo partly shown) [Compound 6, malyngamide B] | – | – | – | 5.44 | 5.59 | cannabinoid receptor agonists | cannabinoid receptor agonists | no considerable inhibitory effects | 5.21 | – | – | without affecting cellular viability | 4.59
